Laboratory results as given in ChEMBL document CHEMBL1125849, “Synthesis of the 2-amino-4-phosphonobutanoic acid analogues (E)- and (Z)-2-amino-2,3-methano-4-phosphonobutanoic acid and their evaluation as inhibitors of hippocampal excitatory neurotransmission” (J Med Chem, 1991).

Key:
Format in all cases: functional
[1] = species: Rattus norvegicus; assay: Inhibitory activity against Hippocampal Excitatory Neurotransmission using lateral perforant path (LPP)in rat hippocamapl slice Tested as racemic mixtures
How it was run: (§1)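 Rat transverse hippocampal slices (450 μm) from urethane-anesthetized animals, held in oxygenated bicarbonate medium, pH 7.4. Recording in a microperfusion chamber at 34 °C. Field potentials in the dentate molecular layer: outer third for LPP, middle third for MPP. Placement checked with L-AP4. Drug started at threshold and doubled every 4 min. IC50 taken from fractional response versus log concentration, as a weighted mean.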

[2] = species: Rattus norvegicus; assay: Inhibitory activity against Hippocampal Excitatory Neurotransmission using medial perforant path (MPP) in rat hippocamapl slice Tested as racemic mixtures; how it was run: as §1
[3] = Ratio is IC50 vales of medial perforant path (MPP) to that of lateral perforant path (LPP)
How it was run: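 Ratio of MPP to LPP IC50 values from rat hippocampal slice field-potential recordings. Dentate molecular layer recorded, middle third (MPP) and outer third (LPP), at 34 °C. Concentration doubled every 4 min. Each IC50 is a weighted mean taken from fractional-response versus log-concentration curves.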

[4] = Rattus norvegicus, Perforant path

Compound | IC50 [1, 4] [µM] | IC50 [2, 4] [µM] | Ratio [3] | IC50 [1] [µM] | IC50 [2] [µM]
N[C@]1(C(=O)O)CC[C@H](P(=O)(O)O)C1 | 130 | 1850 | 31 |  | 
N[C@]1(C(=O)O)CC[C@@H](P(=O)(O)O)C1 | 960 | 2400 | 2.5 |  | 
N[C@@H](CCP(=O)(O)O)C(=O)O |  |  | 18 |  | 
NC1(C(=O)O)CC1CP(=O)(O)O (stereo in doubt; 5) |  |  | 88 | 18 | 1580
NC1(C(=O)O)CC1CP(=O)(O)O (stereo in doubt; 6) | 17 |  | 4.8 |  | 81
